Common to all, as to type: cell-based
The target of experiment [1] is Neuronal acetylcholine receptor; alpha3/beta4 (Rattus norvegicus, UniProt P04757+P12392). The experiment can be described thus: Displacement of [3H]epibatidine from rat alpha3beta4 nAChR transfected in HEK293 cells after 2 hrs by beta-plate counting analysis. In short, it runs like this: (§1)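 Cell lines KXα3β4R2 and KXα4β2R2 (rat receptors) were used. Membranes were prepared by homogenizing cells in 50 mM Tris pH 7.4 and centrifuging twice at 20000g. They were incubated 2 h at room temperature with 0.3 nM [3H]epibatidine plus test sample, then filtered on PEI-soaked glass fiber and counted. Nonspecific binding was defined by 1 µM AT-1001 or 0.1 µM epibatidine. Ki was obtained by Cheng–Prusoff; runs were in triplicate, at least twice.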
Neuronal acetylcholine receptor; alpha3/beta4, sequence (P04757 whole entry): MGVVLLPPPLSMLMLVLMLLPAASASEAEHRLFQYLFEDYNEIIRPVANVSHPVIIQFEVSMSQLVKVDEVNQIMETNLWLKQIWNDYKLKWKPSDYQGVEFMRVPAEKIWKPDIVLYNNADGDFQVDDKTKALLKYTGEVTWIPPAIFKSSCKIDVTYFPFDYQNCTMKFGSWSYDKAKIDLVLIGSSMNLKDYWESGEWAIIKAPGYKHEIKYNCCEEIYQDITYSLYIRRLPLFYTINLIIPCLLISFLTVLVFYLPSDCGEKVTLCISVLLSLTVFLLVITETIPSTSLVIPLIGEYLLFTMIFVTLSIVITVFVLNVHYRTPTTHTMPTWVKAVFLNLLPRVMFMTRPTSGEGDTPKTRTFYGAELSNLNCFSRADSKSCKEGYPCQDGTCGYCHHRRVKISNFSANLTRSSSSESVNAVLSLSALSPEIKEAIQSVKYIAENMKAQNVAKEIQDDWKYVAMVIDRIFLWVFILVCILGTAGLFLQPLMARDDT
Neuronal acetylcholine receptor; alpha3/beta4, sequence (P12392 whole entry): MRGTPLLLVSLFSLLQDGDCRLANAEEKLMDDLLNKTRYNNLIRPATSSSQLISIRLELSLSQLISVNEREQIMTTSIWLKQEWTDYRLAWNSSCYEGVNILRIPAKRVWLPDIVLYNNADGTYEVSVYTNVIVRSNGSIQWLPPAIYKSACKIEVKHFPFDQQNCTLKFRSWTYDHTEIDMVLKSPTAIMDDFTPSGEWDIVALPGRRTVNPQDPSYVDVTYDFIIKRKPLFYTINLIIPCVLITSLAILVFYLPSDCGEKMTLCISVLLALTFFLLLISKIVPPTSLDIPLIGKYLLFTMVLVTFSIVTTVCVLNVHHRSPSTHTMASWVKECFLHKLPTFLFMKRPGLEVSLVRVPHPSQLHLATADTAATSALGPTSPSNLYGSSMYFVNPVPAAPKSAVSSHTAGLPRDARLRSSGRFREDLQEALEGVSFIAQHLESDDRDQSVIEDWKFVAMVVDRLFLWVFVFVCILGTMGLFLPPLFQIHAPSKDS
In general terms: Displacement assays read how much labelled ligand stays bound in the presence of the test substance.

Experiment [2] concerns the target Neuronal acetylcholine receptor; alpha4/beta2 (Rattus norvegicus, UniProt P09483+P12390). Nature of the experiment: Displacement of [3H]epibatidine from rat alpha4beta2 nAChR transfected in HEK293 cells after 2 hrs by beta-plate counting analysis. The procedure, abridged: as §1
In the next experiment the test system is HEK293. Nature of the experiment: Selectivity ratio for rat alpha3beta4 nAChR transfected in HEK293 cells to rat alpha4beta2 nAChR transfected in HEK293 cells.

Neuronal acetylcholine receptor; alpha4/beta2, sequence (P09483 whole entry): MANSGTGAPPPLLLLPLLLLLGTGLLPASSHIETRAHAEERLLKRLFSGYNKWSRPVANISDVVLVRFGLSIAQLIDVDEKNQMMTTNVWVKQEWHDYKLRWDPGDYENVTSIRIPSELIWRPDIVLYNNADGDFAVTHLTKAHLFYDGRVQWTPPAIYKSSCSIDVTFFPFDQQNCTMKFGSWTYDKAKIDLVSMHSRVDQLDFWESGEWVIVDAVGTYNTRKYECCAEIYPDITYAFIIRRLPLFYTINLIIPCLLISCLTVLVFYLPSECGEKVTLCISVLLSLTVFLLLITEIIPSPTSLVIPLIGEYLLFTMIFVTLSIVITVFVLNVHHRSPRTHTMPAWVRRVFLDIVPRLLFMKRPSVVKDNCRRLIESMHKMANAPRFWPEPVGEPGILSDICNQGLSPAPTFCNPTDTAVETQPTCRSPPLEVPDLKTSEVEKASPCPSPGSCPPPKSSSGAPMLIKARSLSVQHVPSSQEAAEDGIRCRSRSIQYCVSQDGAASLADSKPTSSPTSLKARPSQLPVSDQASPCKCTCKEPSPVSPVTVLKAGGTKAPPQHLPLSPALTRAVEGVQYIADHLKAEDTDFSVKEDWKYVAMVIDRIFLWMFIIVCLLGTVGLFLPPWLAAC
Neuronal acetylcholine receptor; alpha4/beta2, sequence (P12390 whole entry): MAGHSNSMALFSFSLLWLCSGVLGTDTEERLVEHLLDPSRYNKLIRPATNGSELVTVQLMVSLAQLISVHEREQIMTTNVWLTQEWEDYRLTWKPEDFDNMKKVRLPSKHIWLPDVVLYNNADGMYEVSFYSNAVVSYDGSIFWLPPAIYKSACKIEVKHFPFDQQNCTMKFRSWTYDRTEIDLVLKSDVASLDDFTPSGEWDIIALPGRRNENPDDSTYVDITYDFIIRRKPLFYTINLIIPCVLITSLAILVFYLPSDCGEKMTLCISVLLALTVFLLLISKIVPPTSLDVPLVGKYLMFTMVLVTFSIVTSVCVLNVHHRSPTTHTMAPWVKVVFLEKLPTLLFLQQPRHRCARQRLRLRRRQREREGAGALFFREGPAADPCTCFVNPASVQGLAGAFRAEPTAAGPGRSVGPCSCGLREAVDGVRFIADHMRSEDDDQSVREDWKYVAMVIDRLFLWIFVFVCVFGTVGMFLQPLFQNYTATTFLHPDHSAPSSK

What is called Ki is a dissociation constant, usually derived from enzyme kinetics or from competition with a known ligand. Low readings indicate higher affinity, high ones lower affinity. As for `CC(C)CCCN1C(N)=NC[C@@H]1CCCCN1C[C@@H](CC2CCCCC2)N(CCc2cccc(Br)c2)C1=N`, the Ki turned out to be 37.3 µM in experiment [1] and 3.3 µM in experiment [2].
In the case of `CCCCCCCN1C(=N)NC[C@@H]1CCCCN1C[C@@H](Cc2ccccc2)N(CC2CCC(C(C)(C)C)CC2)C1=N` (some centres not stated), the Selectivity ratio with HEK293 worked out at 19.3.
With `N=C1N(CCCC[C@H]2CN=C(N)N2CCc2ccc(Cl)c(Cl)c2)C[C@H](Cc2ccc3ccccc3c2)N1CCc1ccc(Br)cc1`, the figures for the Ki in experiment [1] and in experiment [2] were 2.7 µM and 3.1 µM, respectively.
With `N=C1NC[C@H](CCCCN2C[C@H](Cc3ccc4ccccc4c3)N(CCc3ccc(Br)cc3)C2=N)N1CCc1ccc(Cl)c(Cl)c1`, the Selectivity ratio in the experiment on HEK293 was -0.1.
Turning to `CCCCCCCN1C(N)=NC[C@@H]1CCCCN1C[C@@H](CC2CCCCC2)N(CC2CCC(C(C)(C)C)CC2)C1=N` (some centres not stated), the Ki was 55.1 µM in experiment [1] and 3.9 µM in experiment [2].
With `CCCCCCCN1C(=N)NC[C@@H]1CCCCN1C[C@@H](CC2CCCCC2)N(CCc2cccc(Br)c2)C1=N`, the Selectivity ratio with HEK293 was 7.2.
Same read-out and setting: as for `N=C1NC[C@H](CCCCN2C[C@@H](Cc3ccc4ccccc4c3)N(CCc3cccc(Br)c3)C2=N)N1CCc1ccc(Cl)c(Cl)c1`, the figure is 0.6; as for `N=C1NC[C@H](CCCCN2C[C@@H](Cc3ccc4ccccc4c3)N(CCc3ccc(Br)cc3)C2=N)N1CCc1ccc(Cl)c(Cl)c1`, 0.6; as for `CCCCCCCN1C(=N)NC[C@@H]1CCCCN1C[C@@H](CC2CCCCC2)N(CC2CCC(C(C)(C)C)CC2)C1=N` (some centres not stated), 13.2.
As to `CC(C)CCCN1C(=N)NC[C@@H]1CCCCN1C[C@@H](CC2CCCCC2)N(CCc2cccc(Br)c2)C1=N`, in the experiment on HEK293, the Selectivity ratio was 10.2.
As to `CC(C)CCCN1C(=N)NC[C@@H]1CCCCN1C[C@@H](CC2CCCCC2)N(CC2CCC(C(C)(C)C)CC2)C1=N` (some centres not stated), the Selectivity ratio in the experiment with HEK293 worked out at 21.2.
Same read-out and setting: as for `N=C1NC[C@H](CCCCN2C[C@@H](Cc3ccc4ccccc4c3)N(CCc3ccc(Cl)c(Cl)c3)C2=N)N1CCc1ccc(Cl)c(Cl)c1`, the figure is 6.3.
Regarding `CC(C)CCCN1C(N)=NC[C@@H]1CCCCN1C[C@@H](CC2CCCCC2)N(CC2CCC(C(C)(C)C)CC2)C1=N` (some centres not stated), the Ki was found to be 78.4 µM in experiment [1] and 3.5 µM in experiment [2].
Take `N=C1N(CCCC[C@H]2CN=C(N)N2CCc2ccc(Cl)c(Cl)c2)C[C@@H](Cc2ccc3ccccc3c2)N1CCc1ccc(Br)cc1`: the results for the Ki in experiment [1] and in experiment [2] were 4 µM and 2.5 µM, respectively.
As for `N=C1N(CCCC[C@H]2CN=C(N)N2CCc2ccc(Cl)c(Cl)c2)C[C@@H](Cc2ccc3ccccc3c2)N1CCc1cccc(Br)c1`, the Ki in experiment [1] was 3 µM; in experiment [2], 1.9 µM.
Take `N=C1N(CCCC[C@H]2CN=C(N)N2CCc2cccc(F)c2)C[C@@H](Cc2ccccc2)N1CCc1cccc(Br)c1`: the Ki is 20.4 µM in experiment [1] and 1.8 µM in experiment [2].
With `N=C1N(CCCC[C@H]2CN=C(N)N2CCc2ccc(Cl)c(Cl)c2)C[C@@H](Cc2ccc3ccccc3c2)N1CCc1ccc(Cl)c(Cl)c1`, the values for the Ki in experiment [1] and in experiment [2] were 347 µM and 47.5 µM, respectively.
In the same order, the values of `CCCCCCCN1C(N)=NC[C@@H]1CCCCN1C[C@@H](Cc2ccccc2)N(CC2CCC(C(C)(C)C)CC2)C1=N` (some centres not stated) are 54.4 µM and 2.7 µM.
With `CCCCCCCN1C(N)=NC[C@@H]1CCCCN1C[C@@H](CC2CCCCC2)N(CCc2cccc(Br)c2)C1=N`, the Ki in experiment [1] turned out to be 23.4 µM; in experiment [2], 2.8 µM.
As to `N=C1N(CCCC[C@H]2CN=C(N)N2CCc2ccc(Cl)c(Cl)c2)C[C@H](Cc2ccc3ccccc3c2)N1CCc1ccc(Cl)c(Cl)c1`, the Ki came out at 100 µM in experiment [1] and 183 µM in experiment [2].
With `N=C1N(CCCC[C@H]2CN=C(N)N2CCc2cccc(F)c2)C[C@@H](CC2CCCCC2)N1CCc1cccc(Br)c1`, the Ki in experiment [1] was found to be 20.1 µM; in experiment [2] it was 3.5 µM.
Consider `N=C1N(CCCC[C@H]2CN=C(N)N2CCc2ccc(Cl)c(Cl)c2)C[C@H](Cc2ccc3ccccc3c2)N1CCc1cccc(Br)c1`, for which the Ki in experiment [1] turned out to be 76 µM; in experiment [2], 43.4 µM.
For the compound `CC(C)CCCN1C(N)=NC[C@@H]1CCCCN1C[C@@H](Cc2ccccc2)N(CC2CCC(C(C)(C)C)CC2)C1=N` (some centres not stated), the Ki in experiment [1] is 68.4 µM; in experiment [2], 2.3 µM.

Values taken from ChEMBL document CHEMBL3108759, “Scaffold ranking and positional scanning utilized in the discovery of nAChR-selective compounds suitable for optimization studies” (J Med Chem, 2013).
